Assay [1] addresses T1, Adrenergic receptor alpha-2 (Homo sapiens) (UniProt P08913+P18825+P18089). The conditions noted are these: Cavia porcellus.
Assay [2] has as its target T2, Alpha-1A adrenergic receptor (Rattus norvegicus) (UniProt P43140).
T2 sequence (whole entry): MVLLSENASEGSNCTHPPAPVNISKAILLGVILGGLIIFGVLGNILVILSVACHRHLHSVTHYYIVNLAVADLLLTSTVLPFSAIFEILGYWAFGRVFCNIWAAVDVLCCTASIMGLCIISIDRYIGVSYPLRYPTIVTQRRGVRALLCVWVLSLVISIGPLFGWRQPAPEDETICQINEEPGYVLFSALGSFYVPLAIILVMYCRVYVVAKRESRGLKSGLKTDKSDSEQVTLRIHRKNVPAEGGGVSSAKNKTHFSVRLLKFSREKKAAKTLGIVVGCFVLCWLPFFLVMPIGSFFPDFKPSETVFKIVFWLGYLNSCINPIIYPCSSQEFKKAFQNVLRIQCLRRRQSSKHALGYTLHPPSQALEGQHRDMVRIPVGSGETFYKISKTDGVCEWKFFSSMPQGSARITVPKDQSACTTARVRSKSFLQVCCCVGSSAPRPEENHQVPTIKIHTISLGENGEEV
Briefly: The compound was tested for alpha-adrenergic activity against Alpha-1 adrenergic receptor from rat aorta;IN- Inactive up to a concentration of 1*10e-3 M. In short, it runs like this: (§1)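 Isolated rat aorta strips at 2 g resting tension, stabilized about 1 h. Beta-receptors blocked with propranolol 10^-6 mol/L for 30 min. Cumulative norepinephrine curve (10^-10 to 10^-7 mol/L) with ascorbic acid 1.13 × 10^-6 mol/L present. ED50 by Ariens–Van Rossum. Intrinsic activity = maximum response relative to norepinephrine. Antagonism as pA2 (Schild) or, if non-competitive, pD'2.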

In assay [3] the target is T1, Adrenergic receptor alpha-2 (Homo sapiens). Nature of the assay: The compound was tested for alpha-adrenergic activity against alpha-2 adrenergic receptor from guinea pig vas up to a concentration of 1*10e-3 M. The following applies: Cavia porcellus; target entry is the homologue from another species.
Assay [4] addresses T2, Alpha-1A adrenergic receptor (Rattus norvegicus). Nature of the assay: Intrinsic activity expressed as ratio of maximum responses to the compound to the maximum response to norepinephrine; IN-Inactive up to a concentration of 1*10e-3 M. In kind it is functional. Summed up:
as §1

The target in assay [5] is Beta-2 adrenergic receptor (Cavia porcellus, UniProt Q8K4Z4). Briefly: The compound was tested for beta-adrenergic activity against Beta-2 adrenergic receptor from guinea pig trachea.
Beta-2 adrenergic receptor, sequence (Q8K4Z4 whole entry): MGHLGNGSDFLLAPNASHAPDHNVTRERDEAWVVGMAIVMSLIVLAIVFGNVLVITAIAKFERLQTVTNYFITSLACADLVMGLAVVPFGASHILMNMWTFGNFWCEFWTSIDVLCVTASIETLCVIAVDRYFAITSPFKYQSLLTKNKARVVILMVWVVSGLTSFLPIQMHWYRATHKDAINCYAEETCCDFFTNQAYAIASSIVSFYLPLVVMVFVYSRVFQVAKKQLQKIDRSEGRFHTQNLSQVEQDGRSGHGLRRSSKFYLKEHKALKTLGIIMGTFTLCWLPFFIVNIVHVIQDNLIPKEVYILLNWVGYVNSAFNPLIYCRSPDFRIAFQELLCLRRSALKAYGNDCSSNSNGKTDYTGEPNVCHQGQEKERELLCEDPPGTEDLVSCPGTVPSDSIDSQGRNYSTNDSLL
Assay [6] has as its target T3, Beta-1 adrenergic receptor (Cavia porcellus, UniProt B0FL73). Nature of the assay: The compound was tested for beta-adrenergic activity against Beta-1 adrenergic receptor from guinea pig right atria. The following applies: read-out: pA2 (converted). Summed up:
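Spontaneously beating isolated right atria (chronotropy) from guinea pigs of 300-500 g. Phentolamine 3.15 × 10^-4 mmol/L in bath. Isoprenaline cumulative curves with ascorbic acid 1.13 × 10^-6 mol/L, before and after 30 min antagonist preincubation. Reported as pA2 or pD'2.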

The target in assay [7] is T3, Beta-1 adrenergic receptor. Nature of the assay: The compound was tested for beta-adrenergic activity against Beta-1 adrenergic receptor from guinea pig left atria. The following applies: read-out: pA2 (converted). In short, it runs like this:
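Electrically paced isolated left atria (inotropy) from guinea pigs of 300-500 g, 2.5 Hz, 5 ms pulses at 50% above threshold. Phentolamine 3.15 × 10^-4 mmol/L in bath. Cumulative isoprenaline curves with ascorbic acid 1.13 × 10^-6 mol/L, before and after 30 min antagonist preincubation. Reported as pA2 or pD'2.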

In assay [8] the target is T4, Alpha-1A adrenergic receptor (Rattus norvegicus, UniProt P43140).
T4 sequence (P43140 whole entry): T2 sequence (whole entry)
Nature of the assay: The compound was tested for alpha-adrenergic activity against Alpha-1 adrenergic receptor from rat aorta. The conditions noted are these: read-out: pA2 (converted). In short, it runs like this: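 Isolated rat aorta strips at 2 g resting tension, stabilized about 1 h. Beta-receptors blocked with propranolol 10^-6 mol/L for 30 min. ED50 by Ariens–Van Rossum. Intrinsic activity = maximum response relative to norepinephrine. Antagonism as pA2 (Schild) or, if non-competitive, pD'2.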

Assay [9] concerns the target T2, Alpha-1A adrenergic receptor (Rattus norvegicus).
Assay [10] concerns the target Beta-2 adrenergic receptor (Cavia porcellus) (UniProt Q8K4Z4).
Assay [11] has as its target T5, Adrenergic receptor alpha-2 (Homo sapiens, UniProt P08913+P18825+P18089).
T5 sequence (P08913 whole entry): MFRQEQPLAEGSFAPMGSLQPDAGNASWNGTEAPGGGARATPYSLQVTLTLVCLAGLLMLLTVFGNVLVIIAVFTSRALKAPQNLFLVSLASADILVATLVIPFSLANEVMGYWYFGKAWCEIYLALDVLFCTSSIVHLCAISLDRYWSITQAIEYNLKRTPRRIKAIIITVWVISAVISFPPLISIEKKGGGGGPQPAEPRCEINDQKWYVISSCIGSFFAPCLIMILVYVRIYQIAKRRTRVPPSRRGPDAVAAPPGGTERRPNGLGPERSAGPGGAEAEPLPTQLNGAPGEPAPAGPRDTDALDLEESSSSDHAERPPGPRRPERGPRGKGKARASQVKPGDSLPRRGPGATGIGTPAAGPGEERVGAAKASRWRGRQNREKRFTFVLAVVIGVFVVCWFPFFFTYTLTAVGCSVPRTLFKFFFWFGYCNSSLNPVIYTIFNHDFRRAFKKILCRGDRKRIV
T5 sequence (P18825 whole entry): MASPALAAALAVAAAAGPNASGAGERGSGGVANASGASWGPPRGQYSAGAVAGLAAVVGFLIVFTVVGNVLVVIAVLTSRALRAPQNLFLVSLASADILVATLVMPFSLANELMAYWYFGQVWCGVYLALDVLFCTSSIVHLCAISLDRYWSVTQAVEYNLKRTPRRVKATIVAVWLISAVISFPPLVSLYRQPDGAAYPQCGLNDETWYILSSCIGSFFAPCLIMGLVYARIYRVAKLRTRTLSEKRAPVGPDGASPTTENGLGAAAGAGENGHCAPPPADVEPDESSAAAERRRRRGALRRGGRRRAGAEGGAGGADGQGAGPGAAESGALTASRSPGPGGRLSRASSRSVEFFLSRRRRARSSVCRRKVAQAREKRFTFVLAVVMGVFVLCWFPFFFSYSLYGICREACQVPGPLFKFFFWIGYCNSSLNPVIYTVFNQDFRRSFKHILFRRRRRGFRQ
T5 sequence (P18089 whole entry): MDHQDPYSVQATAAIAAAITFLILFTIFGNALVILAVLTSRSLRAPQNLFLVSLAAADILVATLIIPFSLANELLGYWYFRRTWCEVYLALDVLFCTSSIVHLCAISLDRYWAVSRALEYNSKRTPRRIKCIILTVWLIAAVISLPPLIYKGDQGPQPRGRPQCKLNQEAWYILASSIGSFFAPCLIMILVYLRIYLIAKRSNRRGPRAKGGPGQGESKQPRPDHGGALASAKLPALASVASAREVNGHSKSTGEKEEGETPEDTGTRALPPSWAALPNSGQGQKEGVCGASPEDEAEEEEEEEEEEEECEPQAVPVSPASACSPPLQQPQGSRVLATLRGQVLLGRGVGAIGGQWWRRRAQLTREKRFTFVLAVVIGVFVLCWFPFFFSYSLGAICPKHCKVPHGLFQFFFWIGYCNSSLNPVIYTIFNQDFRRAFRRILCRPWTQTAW
Nature of the assay: The compound was tested for alpha-adrenergic activity against alpha-2 adrenergic receptor from guinea pig vas deferens. The conditions noted are these: target entry is the homologue from another species. Details: species or system Cavia porcellus.

Assay [12] concerns the target T2, Alpha-1A adrenergic receptor (Rattus norvegicus). Nature of the assay: Intrinsic activity expressed as ratio of maximum responses to the compound to the maximum response to norepinephrine; IN-Inactive up to a concentration of 1*10e-4 M. The class given is functional. Summed up: as §1
Assay [13] shares this target. The source holds these as a separate data set.
The target in assay [14] is T1, Adrenergic receptor alpha-2 (Homo sapiens). The conditions noted are these: Cavia porcellus. The source holds these as a separate data set.
Assay [15] has as its target T2, Alpha-1A adrenergic receptor (Rattus norvegicus). Nature of the assay: Intrinsic activity expressed as ratio of maximum responses to the compound to the maximum response to norepinephrine; IN-Inactive up to a concentration of 1*10e-5 M. The class given is functional. Summed up:
as §1

The target is the same in assay [16]. This is another data set of the same source.
For assay [17] the target is unchanged. This is another data set of the same source.
The target in assay [18] is T1, Adrenergic receptor alpha-2 (Homo sapiens). The conditions noted are these: Cavia porcellus. This is another data set of the same source.

Activity calls are given as the source filed them.

T3 sequence (B0FL73 whole entry): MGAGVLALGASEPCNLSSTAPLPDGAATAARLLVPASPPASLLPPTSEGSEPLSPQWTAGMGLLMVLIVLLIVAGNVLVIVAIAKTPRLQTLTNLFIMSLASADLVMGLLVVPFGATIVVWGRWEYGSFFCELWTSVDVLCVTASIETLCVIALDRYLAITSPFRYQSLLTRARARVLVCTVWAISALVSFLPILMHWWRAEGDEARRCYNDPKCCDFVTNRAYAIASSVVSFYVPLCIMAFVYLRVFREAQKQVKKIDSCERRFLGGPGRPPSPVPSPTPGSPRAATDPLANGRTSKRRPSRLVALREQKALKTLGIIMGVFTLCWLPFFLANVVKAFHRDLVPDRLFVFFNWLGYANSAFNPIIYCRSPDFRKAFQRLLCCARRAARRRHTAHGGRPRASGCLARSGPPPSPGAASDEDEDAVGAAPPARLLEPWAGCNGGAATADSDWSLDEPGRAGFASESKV
Beta-2 adrenergic receptor (Cavia porcellus), sequence (Q8K4Z4 whole entry, looked up): as the sequence (Q8K4Z4 whole entry) above

The term pA2 denotes the negative logarithm of the molar antagonist concentration that doubles the agonist concentration needed for the same response. In [1], `C/C(=N\OCC(O)CNC(C)(C)C)c1cc(Cl)c(NC2=NCCN2)c(Cl)c1` (stereo in doubt; (-)-3) [listing 1 of 2 here] came in with a pD2 of 4.9. The pD2 entry in assay [2] was “inactive”. Moreover, the pA2 result in [3] is “inactive”. In addition, the Intrinsic activity entry in assay [4] is “inactive”.

For the compound `C/C(=N\OCC(O)CNC(C)(C)C)c1cc(Cl)c(NC2=NCCN2)c(Cl)c1` (stereo in doubt; (-)-3) [listing 2 of 2 here], the Kb is 100 µM in [5], 50.1 µM in assay [6], 25.1 µM in assay [7] and 12.6 µM in assay [8].

In turn, `CC(C)(C)NCC(O)COc1cc(Cl)c(NC2=NCCN2)c(Cl)c1` (stereo unspecified) had a pD2 in [1] of 3.52. The results for the Kb in assay [6], in assay [7] and in assay [8] were 50.1 µM, more than 100 µM and more than 63.1 µM, respectively. In addition, the pD2 result in assay [9] is “inactive”. The pA2 result in assay [10] is “inactive”. This compound had a pA2 in assay [11] of 5.12. In [12], the Intrinsic activity result was “inactive”.

As for `CC(C)(C)NCC(O)COCC1CN=C(Nc2c(Cl)cccc2Cl)N1` (stereo unspecified), the pD2 in assay [1] was found to be 6.4. In addition, the pD2 entry in assay [13] is “inactive”. For the same compound, the Kb is 1.02 µM in [6] and more than 10 µM in [7]. Further, the pA2 result in assay [14], in assay [10] and in assay [16] was “inactive” each time. Besides, in assay [15], the Intrinsic activity result was “inactive”.

Consider `C/C(=N\OCC(O)CNC(C)(C)C)c1cc(Cl)c(NC2=NCCN2)c(Cl)c1` (single isomer, unassigned; (+)) [listing 1 of 2 here], for which the Kb in assay [5] is 79.4 µM; in assay [6], 50.1 µM; in [7], 50.1 µM; in assay [8], 7.94 µM.

As to `Clc1cccc(Cl)c1N=C1NCCN1` [CLONIDINE], the Kb is 39.8 µM in [6] and 63.1 µM in assay [7].

As for `C/C(=N\OCC(O)CNC(C)(C)C)c1cc(Cl)c(NC2=NCCN2)c(Cl)c1` (single isomer, unassigned; (+)) [listing 2 of 2 here], the pD2 in [1] stood at 5.1. Further, in assay [2], the pD2 entry was “inactive”. In addition, in assay [3], the pA2 entry was “inactive”. For the same compound, the Intrinsic activity entry in [4] is “inactive”.

Compound `Clc1cccc(Cl)c1NC1=NCCN1` gave a pD2 in assay [17] of 7.84.

Turning to `C/C(=N\OCC(O)CNC(C)(C)C)c1cc(Cl)c(NC2=NCCN2)c(Cl)c1` (stereo in doubt; 3) [listing 1 of 2 here], in assay [1], the pD2 is 4.63. Besides, the pD2 result in assay [2] is “inactive”. For the same compound, the pA2 result in assay [3] was “inactive”. Further, the Intrinsic activity result in assay [4] is “inactive”.

`C/C(=N\OCC(O)CNC(C)(C)C)c1cc(Cl)c(NC2=NCCN2)c(Cl)c1` (stereo in doubt; 3) [listing 2 of 2 here]: the Kb in assay [5] is 100 µM; in assay [6] it was 39.8 µM; in assay [7], 39.8 µM; in assay [8], 4.07 µM.

In turn, `C/C(=N\OCC(O)CNC(C)(C)C)c1cc(Cl)c(OC(C)C2=NCCN2)c(Cl)c1` (stereo unspecified) had a pD2 in [1] of 3.93. For the same compound, the Kb is 15.8 µM in assay [5], 1.48 µM in [6], 1.45 µM in assay [7] and 3.98 µM in assay [8]. Further, in [9], the pD2 entry was “inactive”. For the same compound, in assay [18], the pA2 result was “inactive”. In [12], the Intrinsic activity result was “inactive”.

(Values after ChEMBL document CHEMBL1125788, “Synthesis and ocular antihypertensive activity of new imidazolidine derivatives containing a beta-blocking side chain” (J Med Chem, 1991).)
